In ChEMBL document CHEMBL5653631, “A Potent and Selective ULK1 Inhibitor Suppresses Autophagy and Sensitizes Cancer Cells to Nutrient Stress” (iScience, 2018):

Experiments:
[1] = target: Mitogen-activated protein kinase kinase kinase kinase 1 (Homo sapiens) (UniProt Q92918); assay: Inhibition of human recombinant HPK1 at 500 nM in presence of ATP by radiometric assay relative to control
[2] = target: Serine/threonine-protein kinase pim-3 (Homo sapiens) (UniProt Q86V86); assay: Inhibition of human recombinant PIM3 at 500 nM related to control ULK1
[3] = target: Serine/threonine-protein kinase N2 (Homo sapiens) (UniProt Q16513); assay: Inhibition of human recombinant PKN2 at 500 nM related to control ULK1
Chain of Serine/threonine-protein kinase N2 (Homo sapiens) (Q16513 whole entry, looked up): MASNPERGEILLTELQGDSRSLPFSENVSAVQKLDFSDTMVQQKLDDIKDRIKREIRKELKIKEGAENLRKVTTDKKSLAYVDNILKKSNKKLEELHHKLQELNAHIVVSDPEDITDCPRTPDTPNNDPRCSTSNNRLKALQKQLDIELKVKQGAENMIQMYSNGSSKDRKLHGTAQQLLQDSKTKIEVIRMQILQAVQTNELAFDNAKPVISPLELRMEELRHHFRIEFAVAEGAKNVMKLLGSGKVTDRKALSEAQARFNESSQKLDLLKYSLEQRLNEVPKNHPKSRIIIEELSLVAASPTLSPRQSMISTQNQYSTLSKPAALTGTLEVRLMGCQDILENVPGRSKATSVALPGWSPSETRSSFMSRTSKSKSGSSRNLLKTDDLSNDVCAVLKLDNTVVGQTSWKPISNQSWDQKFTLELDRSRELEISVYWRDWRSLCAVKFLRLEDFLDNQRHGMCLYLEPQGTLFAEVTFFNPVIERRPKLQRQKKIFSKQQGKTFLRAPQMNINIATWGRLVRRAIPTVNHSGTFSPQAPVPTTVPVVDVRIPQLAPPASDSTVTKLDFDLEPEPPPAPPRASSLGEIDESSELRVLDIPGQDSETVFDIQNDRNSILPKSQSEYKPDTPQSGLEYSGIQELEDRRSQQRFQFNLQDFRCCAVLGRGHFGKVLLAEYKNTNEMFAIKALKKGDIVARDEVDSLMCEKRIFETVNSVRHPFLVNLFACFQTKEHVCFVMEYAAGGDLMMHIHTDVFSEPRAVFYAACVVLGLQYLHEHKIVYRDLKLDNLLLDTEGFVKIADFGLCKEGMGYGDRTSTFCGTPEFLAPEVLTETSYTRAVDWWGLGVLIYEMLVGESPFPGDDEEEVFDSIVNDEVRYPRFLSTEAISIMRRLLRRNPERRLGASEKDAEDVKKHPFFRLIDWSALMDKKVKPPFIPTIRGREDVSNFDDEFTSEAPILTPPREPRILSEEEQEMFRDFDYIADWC

[4] = target: T1, Serine/threonine-protein kinase D3 (Homo sapiens) (UniProt O94806); assay: Inhibition of human recombinant PKD3 at 500 nM related to control ULK1
T1 sequence (whole entry): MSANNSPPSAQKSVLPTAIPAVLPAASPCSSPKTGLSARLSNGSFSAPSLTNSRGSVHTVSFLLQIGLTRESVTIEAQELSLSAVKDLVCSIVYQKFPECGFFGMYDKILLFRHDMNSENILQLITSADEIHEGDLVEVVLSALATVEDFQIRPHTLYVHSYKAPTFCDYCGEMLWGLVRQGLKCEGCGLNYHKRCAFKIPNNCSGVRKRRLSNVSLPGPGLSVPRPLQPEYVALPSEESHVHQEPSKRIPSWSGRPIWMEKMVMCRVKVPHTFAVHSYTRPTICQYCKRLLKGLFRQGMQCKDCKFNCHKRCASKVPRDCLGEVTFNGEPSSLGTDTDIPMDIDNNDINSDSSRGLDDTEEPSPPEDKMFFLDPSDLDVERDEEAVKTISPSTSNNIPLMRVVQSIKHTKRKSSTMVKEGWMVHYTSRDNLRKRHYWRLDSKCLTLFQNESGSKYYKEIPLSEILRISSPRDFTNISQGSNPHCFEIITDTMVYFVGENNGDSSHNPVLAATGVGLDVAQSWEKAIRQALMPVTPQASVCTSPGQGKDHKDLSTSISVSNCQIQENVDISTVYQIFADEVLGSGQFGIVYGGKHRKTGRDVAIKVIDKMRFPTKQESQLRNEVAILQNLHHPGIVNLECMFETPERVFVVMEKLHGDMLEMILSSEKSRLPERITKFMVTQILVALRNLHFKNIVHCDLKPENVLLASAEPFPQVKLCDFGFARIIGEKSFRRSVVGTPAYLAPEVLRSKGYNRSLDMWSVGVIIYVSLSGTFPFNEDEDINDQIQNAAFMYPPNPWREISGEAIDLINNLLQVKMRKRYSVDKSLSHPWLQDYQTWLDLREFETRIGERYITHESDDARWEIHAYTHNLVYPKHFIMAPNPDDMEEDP

[5] = target: T2, Serine/threonine-protein kinase BRSK2 (Homo sapiens) (UniProt Q8IWQ3); assay: Inhibition of human recombinant BRSK2 at 15 nM related to control ULK1
T2 sequence (whole entry): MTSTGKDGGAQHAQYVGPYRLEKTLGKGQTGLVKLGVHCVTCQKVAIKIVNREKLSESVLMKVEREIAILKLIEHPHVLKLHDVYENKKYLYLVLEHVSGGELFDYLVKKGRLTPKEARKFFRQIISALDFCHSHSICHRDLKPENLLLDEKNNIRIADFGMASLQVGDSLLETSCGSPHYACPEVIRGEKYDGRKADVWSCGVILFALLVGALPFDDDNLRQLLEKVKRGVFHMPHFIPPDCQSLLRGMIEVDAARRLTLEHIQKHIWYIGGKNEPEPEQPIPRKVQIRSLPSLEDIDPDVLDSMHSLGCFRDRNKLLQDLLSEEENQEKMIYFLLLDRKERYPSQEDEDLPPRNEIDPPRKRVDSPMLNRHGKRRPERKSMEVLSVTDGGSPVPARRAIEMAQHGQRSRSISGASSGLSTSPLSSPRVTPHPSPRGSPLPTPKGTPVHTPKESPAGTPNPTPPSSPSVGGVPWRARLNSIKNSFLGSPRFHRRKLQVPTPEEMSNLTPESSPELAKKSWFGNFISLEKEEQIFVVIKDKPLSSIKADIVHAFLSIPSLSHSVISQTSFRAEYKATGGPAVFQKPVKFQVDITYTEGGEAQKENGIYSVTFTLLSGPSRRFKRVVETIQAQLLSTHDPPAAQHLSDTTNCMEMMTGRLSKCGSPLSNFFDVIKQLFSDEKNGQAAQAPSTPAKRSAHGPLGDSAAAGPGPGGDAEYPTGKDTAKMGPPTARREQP
Procedure, shortened: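 Recombinant human kinase panel (327 kinases) run as radiometric activity assays, each kinase in duplicate at one compound concentration. Activity remaining expressed relative to vehicle control; percent inhibition taken as 100% minus % activity remaining.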

[6] = target: Dual specificity tyrosine-phosphorylation-regulated kinase 1A (Homo sapiens) (UniProt Q13627); assay: Inhibition of human recombinant DYRK1A at 15 nM in presence of ATP by radiometric assay relative to control
[7] = target: Tyrosine-protein kinase Blk (Homo sapiens) (UniProt P51451); assay: Inhibition of human recombinant BLK at 40 nM related to control ULK1
Chain of Tyrosine-protein kinase Blk (Homo sapiens) (P51451 2-505 limits assumed): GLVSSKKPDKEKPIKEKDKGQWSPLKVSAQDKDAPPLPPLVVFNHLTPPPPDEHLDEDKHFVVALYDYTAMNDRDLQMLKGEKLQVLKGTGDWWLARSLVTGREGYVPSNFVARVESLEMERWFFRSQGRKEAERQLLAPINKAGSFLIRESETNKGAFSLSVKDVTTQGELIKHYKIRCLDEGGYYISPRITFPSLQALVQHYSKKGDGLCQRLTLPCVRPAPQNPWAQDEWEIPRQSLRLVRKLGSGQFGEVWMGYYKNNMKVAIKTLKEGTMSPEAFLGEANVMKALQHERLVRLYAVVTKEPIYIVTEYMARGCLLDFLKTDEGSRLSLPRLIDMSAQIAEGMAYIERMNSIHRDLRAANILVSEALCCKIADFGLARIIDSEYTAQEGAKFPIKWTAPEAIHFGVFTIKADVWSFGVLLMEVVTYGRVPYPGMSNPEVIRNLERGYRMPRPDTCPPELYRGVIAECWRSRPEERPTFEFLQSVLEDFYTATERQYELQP
Procedure, shortened: (§1)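 Radiometric activity assays in a panel of 327 human recombinant kinases, each run in duplicate at one inhibitor concentration. Activity remaining is expressed as percent of vehicle control, and percent inhibition is calculated as 100% minus percent activity remaining.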

[8] = target: Mitogen-activated protein kinase 1 (Homo sapiens) (UniProt P28482); assay: Inhibition of human recombinant Erk2 at 40 nM related to control ULK1
Chain of Mitogen-activated protein kinase 1 (Homo sapiens) (P28482 whole entry): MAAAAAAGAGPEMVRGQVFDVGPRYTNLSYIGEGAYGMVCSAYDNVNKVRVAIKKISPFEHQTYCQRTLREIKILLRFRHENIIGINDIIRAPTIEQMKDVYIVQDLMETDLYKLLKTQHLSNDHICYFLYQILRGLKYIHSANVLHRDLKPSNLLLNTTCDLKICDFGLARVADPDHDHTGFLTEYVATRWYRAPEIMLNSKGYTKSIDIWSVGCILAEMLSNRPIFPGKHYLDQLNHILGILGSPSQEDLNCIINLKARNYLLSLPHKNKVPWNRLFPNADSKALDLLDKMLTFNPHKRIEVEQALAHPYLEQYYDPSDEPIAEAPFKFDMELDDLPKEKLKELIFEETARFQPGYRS

Homo sapiens = species on record: Homo sapiens; assay: Inhibition of human recombinant ABL at 40 nM in presence of ATP by radiometric assay relative to control; procedure, shortened: as §1
[9] = target: Protein kinase C iota type (Homo sapiens) (UniProt P41743); assay: Inhibition of human recombinant PKCi at 40 nM related to control ULK1
Chain of Protein kinase C iota type (Homo sapiens) (P41743 whole entry, looked up): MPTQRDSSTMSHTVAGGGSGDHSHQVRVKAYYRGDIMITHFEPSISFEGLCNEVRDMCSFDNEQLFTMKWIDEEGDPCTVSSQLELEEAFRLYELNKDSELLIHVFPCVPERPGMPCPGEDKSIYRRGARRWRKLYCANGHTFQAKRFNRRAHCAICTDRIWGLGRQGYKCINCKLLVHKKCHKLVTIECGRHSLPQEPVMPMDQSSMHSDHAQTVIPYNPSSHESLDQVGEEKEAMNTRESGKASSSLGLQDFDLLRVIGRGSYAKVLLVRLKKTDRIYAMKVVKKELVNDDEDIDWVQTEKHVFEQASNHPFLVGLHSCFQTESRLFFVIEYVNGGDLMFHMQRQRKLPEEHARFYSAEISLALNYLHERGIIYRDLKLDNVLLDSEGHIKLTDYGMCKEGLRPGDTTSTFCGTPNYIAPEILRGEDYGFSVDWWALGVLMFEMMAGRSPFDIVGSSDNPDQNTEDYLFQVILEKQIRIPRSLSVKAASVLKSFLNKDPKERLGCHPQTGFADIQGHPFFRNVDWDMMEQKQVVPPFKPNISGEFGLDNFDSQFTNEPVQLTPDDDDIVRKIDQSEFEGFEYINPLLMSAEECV

Chain of Mitogen-activated protein kinase kinase kinase kinase 1 (Homo sapiens) (Q92918 whole entry, looked up): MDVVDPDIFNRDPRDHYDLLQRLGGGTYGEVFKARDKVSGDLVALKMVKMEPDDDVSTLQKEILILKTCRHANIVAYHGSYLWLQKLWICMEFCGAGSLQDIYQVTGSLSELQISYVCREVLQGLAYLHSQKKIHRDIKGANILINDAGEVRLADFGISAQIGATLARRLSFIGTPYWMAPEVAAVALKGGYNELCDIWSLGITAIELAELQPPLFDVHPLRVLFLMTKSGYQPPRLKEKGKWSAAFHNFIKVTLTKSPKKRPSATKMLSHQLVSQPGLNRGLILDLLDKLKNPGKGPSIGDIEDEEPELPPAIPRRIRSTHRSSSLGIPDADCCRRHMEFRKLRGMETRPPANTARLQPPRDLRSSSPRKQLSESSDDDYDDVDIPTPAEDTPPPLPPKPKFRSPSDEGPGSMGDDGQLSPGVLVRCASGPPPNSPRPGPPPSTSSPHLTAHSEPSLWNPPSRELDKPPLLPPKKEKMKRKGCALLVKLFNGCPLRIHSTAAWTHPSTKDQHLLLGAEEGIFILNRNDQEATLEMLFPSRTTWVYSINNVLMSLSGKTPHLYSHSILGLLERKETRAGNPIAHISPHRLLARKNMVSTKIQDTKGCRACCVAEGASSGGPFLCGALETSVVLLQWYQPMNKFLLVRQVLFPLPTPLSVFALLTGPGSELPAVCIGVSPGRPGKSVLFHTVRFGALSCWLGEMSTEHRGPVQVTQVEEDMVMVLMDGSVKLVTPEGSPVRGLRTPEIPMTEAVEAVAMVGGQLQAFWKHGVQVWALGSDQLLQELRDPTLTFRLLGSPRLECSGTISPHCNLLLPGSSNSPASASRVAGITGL

CNC(=O)c1ccccc1Oc1nc(Nc2cc(OC)c(OC)c(OC)c2)ncc1Br
inhibition [1]: 32% | fold change (FC) [2]: 0 | fold change (FC) [3]: 0 | fold change (FC) [4]: 0

CC(C)[C@H](NC(=O)c1cc(-c2cnn3cc(-c4ccc(OCCN5CCCCC5)cc4)cnc23)cs1)C(F)(F)F
fold change (FC) [5]: 0.28 | inhibition [6]: 73%

O=C(N[C@@H](C1CC1)C(F)(F)F)c1cc(-c2cnn3cc(-c4ccc(F)cc4)cnc23)cs1
fold change (FC) [7]: 0.23 | fold change (FC) [8]: 0 | inhibition (Homo sapiens): 12% | fold change (FC) [9]: 0
